37 variants from the RNAGym collection of RNA variant scans (doi:10.1126/science.aae0568) can be followed below.

Variants at the floor of the assay were thinned out.

B1: tRNA (parent)
chain: GUUCCGUUGGCGUAAUGGUAACGCGUCUCCCUCCUAAGGAGAAGACUGCGGGUUCGAGUCCCGUACGGAACG

The series covers variants of B1. As to the kind of experiment: yeast fitness relative to wild type (ratio to wild type); higher = fitter; tRNA-Arg(CCU), competitive growth, 37 C, YPD. The procedure, abridged: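 Variants of the tRNA-Arg(CCU) gene, chemically synthesised with a 3% per-site mutation rate at 69 sites, were placed at the native genomic locus in Saccharomyces cerevisiae. The pooled strains were competed in YPD at 37°C for 24 hours in six parallel replicates. Gene amplicons from the start population and from each end population were read by 100-nucleotide paired-end sequencing. Darwinian fitness relative to wild type came from changes in genotype frequencies; genotypes needed ≥ 100 starting reads, and estimates < 0.5 were set to 0.5.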
Regarding GUUCCGUUGGCGUAAUGGUAACGCGACUCCCUCCUAAGGAGACGUCUGCGGGUUUGAGUCCCGUCCGGAACG [U26A A43C A45U C55U A65C], the yeast fitness is at most 0.5. As for GUUCCGUUGGCGUAAUGGUAACGCGACUCACUCCUAAGGAGAAGACUGCGGGUUCGAGUCCUGUACGGAACG [U26A C30A C62U], the figure is 0.585; as for GUUCCGUUGGCGUAAUGGUAACGCGACUCCAUCCUAUGGAGAUGACUGCGGGUUCGAGUCCCGUACGGAACG [U26A C31A A37U A43U], at most 0.5; as for GUUCCGUUGGCGUAAUGGUAACGCGACUCCCUACUAGGGAGAAGACUGCGGGUUCGAGUCCCGUACGGAACG [U26A C33A A37G], 0.581. As for GUUCCGUUGGCGUAAUGGUAACGCGACUCGCUUCUAAGGAGAAGACUGCGGGUUCGAGUCCCGUACGGAACG [U26A C30G C33U], the figure is 0.604; as for GUUCCGUUGGCGUAAUGGUAACGCGACUCCGUCCUUAGGAGAAGACUGCGGGUCGGAGUCCCGUACGGAACG [U26A C31G A36U U54C C55G], at most 0.5.

In the case of GUUCCGUUGGCGUAAUGGUAACGCGACUCCCUCCUAAGGAGAAGACUGUGGCUUCGAGUCCCGUACGGAACG [U26A C49U G52C], the yeast fitness was at most 0.5.

In the case of GUUCCGUUGGCGUAAUGGUAACGCGACUCCCUCCUAAGGGGAAGACUGCGGGUUCGAGUCCUGUACGGAACG [U26A A40G C62U], the yeast fitness worked out at 0.567.

GUUCCGUUGGCGUAAUGGUAACGCGACUCCCUCUUAAGGAGAAGACGGCGGGUUCGAGUCCCGAACGGAACG [U26A C34U U47G U64A]: the yeast fitness was at most 0.5. As for GUUCCGUUGGCGUAAUGGUAACGCGACUCUCUCCUAUGGAGAAGACUGCGGGUUCGAGUCCCGUACGGAACG [U26A C30U A37U], the figure is at most 0.5; as for GUUCCGUUGGCGUAAUGGUAACGCGACUCCUUCCUAAGGAGAAGACUGCGGGUUCGAGUCCCGUACGGAACG [U26A C31U], 0.999. The value for GUUCCGUUGGCGUAAUGGUAACGCGACUCCAUCCUAAGGAGAAGACUGCGGGUUCGAGUCCCGUACGGAACG [U26A C31A] was 0.803. As for GUUCCGUUGGCGUAAUGGUAACGCGACUCCCUCCUAAGGAGAAGACUGUGGGUUCGAGUCCCGUGCGGAACG [U26A C49U A65G], the figure is at most 0.5; as for GUUCCGUUGGCGUAAUGGUAACGCGACUCCCUCCUAAGGAGAAGACUGUGGGUUCGAGUCCCGUCCGGAACG [U26A C49U A65C], 0.742. As for GUUCCGUUGGCGUAAUGGUAACGCGACUCCCUCCUAAGGAGAAGACUGUGGGUUCGAGUUCCGUACGGGACG [U26A C49U C60U A69G], the yeast fitness is at most 0.5.

Regarding GUUCCGUUGGCGUAAUGGUAACGCGACUCCCUCCUAAGGAGAAGGCUGCGGGUUCGAGUCCCGUACGGAACG [U26A A45G], the yeast fitness came out at 0.882. On to GUUCCGUUGGCGUAAUGGUAACGCGACUCCCUCCUAAGGAGAAGCCUGCGGGUUCGAGUCCCGUACGGAACG [U26A A45C], for which the yeast fitness is 0.698. On to GUUCCGUUGGCGUAAUGGUAACGCGACUCCCUCCUAAGGAGAAGACUGCGGGUUCGAGUCCCGUACGGUACG [U26A A69U], for which the yeast fitness is 1.03. As for GUUCCGUUGGCGUAAUGGUAACGCGACUCCCUCCUAAGGAGAAGACUGCGGGUUCGAGUCCCGUACGGCACG [U26A A69C], the figure is 1.06; as for GUUCCGUUGGCGUAAUGGUAACGCGACUCCCUCCUAAGGCGAAGACUGCGGGUUCGAGUCCCGCAAGGAACG [U26A A40C U64C C66A], at most 0.5; as for GUUCCGUUGGCGUAAUGGUAACGCGACUCCCUCCUAAGGAGAUGACUGCGGGUUCGAGUCCCGUACGGUACG [U26A A43U A69U], 0.695. The value for GUUCCGUUGGCGUAAUGGUAACGCGACUCCGUCCUCAGGAAAAGACUGCGGGUUGGAGUCCCGUACGGAACG [U26A C31G A36C G41A C55G] was at most 0.5. The value for GUUCCGUUGGCGUAAUGGUAACGCGACUCCCUCCUAAGGAGCAGACUGCGGGUUCGAGGCCCGUACGGAACG [U26A A42C U59G] was at most 0.5; that for GUUCCGUUGGCGUAAUGGUAACGCGACUCCCUCCUAAGGUGAAGACUGCGGGUUCGAAUCCCGUACGGACCG [U26A A40U G58A A70C] was at most 0.5. GUUCCGUUGGCGUAAUGGUAACGCGACUCCCUCGUAAGGAGAAGACUGCGGGUUCGAGUCCCGUACGGAACG [U26A C34G]: the yeast fitness was 0.618. As for GUUCCGUUGGCGUAAUGGUAACGCGACUCCCUCUUAAGGAGAAGACUGCAGGUUCGAGUCCCGUACGGUACG [U26A C34U G50A A69U], the figure is at most 0.5. As for GUUCCGUUGGCGUAAUGGUAACGCGACUCCCUCCUAAGGAGAAGACUGCGGGUUCGUGUCCCGUACGGAACG [U26A A57U], the figure is 0.802; as for GUUCCGUUGGCGUAAUGGUAACGCGACUCCCUCCUAAGGAGAAGACUGCGGGUUCGGGUCCCGUACGGAACG [U26A A57G], 0.973. As for GUUCCGUUGGCGUAAUGGUAACGCGACUCCCUCCUAAGGAGAAGACUGCGGGUUCGAGUCCCGUACGGACCG [U26A A70C], the figure is 0.928; as for GUUCCGUUGGCGUAAUGGUAACGCGACUCCCUCCUAAGGAGAUGACUGCGGGUUCGAGUCCCGUACGGAUCG [U26A A43U A70U], 0.838. As to GUUCCGUUGGCGUAAUGGUAACGCGACUCCCUCCUAAGGAGAGGACUGCGCGUUCGAGUCCCGUACGGUACG [U26A A43G G51C A69U], the yeast fitness is 0.566. For the variant GUUCCGUUGGCGUAAUGGUAACGCGAUUCCCUCCUAAGGAAAAGACUGCGGGUUCGAGUCCCGUGCGGAACG [U26A C27U G41A A65G], the yeast fitness came out at 0.534. The value for GUUCCGUUGGCGUAAUGGUAACGCGACUCCCUCCUAAGGAGAGGACUGCGGGUUCGAGUCCCGUACGGAACG [U26A A43G] was 0.832; that for GUUCCGUUGGCGUAAUGGUAACGCGAUUCCCUGCUUAGGAGAAGACUGCAGGUUCGAGUCCCGUACGGAACG [U26A C27U C33G A36U G50A] was at most 0.5.

GUUCCGUUGGCGUAAUGGUAACGCGACUCCCUCCUAAGGUGAAGACUGCGGGUUCGAGUCCCGUACGGUACG [U26A A40U A69U]: the yeast fitness is 0.699.

Turning to GUUCCGUUGGCGUAAUGGUAACGCGACUCCCUCCUAAGGAGAAGACUGAGGGUUCGAGUCCCGUACGGAACG [U26A C49A], the yeast fitness worked out at 0.637. The value for GUUCCGUUGGCGUAAUGGUAACGCGACUCCCUCCUAAGGAGAAGACUGGGGGUUCGAGUCCCGUACGGCACG [U26A C49G A69C] was 0.6.
